Assay results: ChEMBL document CHEMBL4732112, “Synthesis and in vitro evaluation of novel spiroketopyrazoles as acetyl-CoA carboxylase inhibitors and potential antitumor agents” (Eur J Med Chem, 2021)
pIC50: −log10 of the molar value.

Experiments:
[1] = biological target: T1, Acetyl-CoA carboxylase 1 (Homo sapiens, UniProt Q13085); assay: Inhibition of recombinant human C-terminal His-tagged ACC1 (1 to 2383 residues) expressed in baculovirus infected Sf9 insect cells at 5 uM preincubated for 15 mins followed by substrate addition and measured after 60 mins by ADP-glo luminescence assay relative to control
[2] = system: A549; assay: Antiproliferative activity against human A549 cells assessed as cell growth inhibition after 72 hrs by MTT assay; assay type: functional, cell-based; settings: A549, 72 h
Outline: (§1)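 HepG2, A549 or MDA-MB-231 cells grown in DMEM with 10% FBS and penicillin/streptomycin at 37 °C, 5% CO2. Seeded at 3×10^3 per well, left 24 h, then exposed to a range of concentrations for 72 h. MTT added for 4 h, formazan dissolved in DMSO, absorbance read at 550 nm. Mean ± SD, n=3.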

[3] = Cytotoxicity against HUVEC assessed as cell viability at 100 uM after 72 hrs by MTT assay relative to control; assay type: cell-based; settings: human, HUVEC cells, read-out: Activity
Outline: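 HUVEC kept in RPMI 1640 with 10% FBS at 37 °C, 5% CO2. Seeded at 3×10^3 per well and treated at 100 µM for 72 h after 24 h attachment. Viability by MTT with absorbance at 550 nm, as percent of control. Mean ± SD, n=3.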

[4] = biological target: T1, Acetyl-CoA carboxylase 1; assay: Inhibition of recombinant human C-terminal His-tagged ACC1 (1 to 2383 residues) expressed in baculovirus infected Sf9 insect cells at 0.1 uM preincubated for 15 mins followed by substrate addition and measured after 60 mins by ADP-glo luminescence assay relative to control
[5] = biological target: T1, Acetyl-CoA carboxylase 1; assay: Inhibition of recombinant human C-terminal His-tagged ACC1 (1 to 2383 residues) expressed in baculovirus infected Sf9 insect cells preincubated for 15 mins followed by substrate addition and measured after 60 mins by ADP-glo luminescence assay
Outline: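 Recombinant ACC1 in assay buffer preincubated with inhibitor in DMSO for 15 min at room temperature. Reaction started with substrate mixture and run 60 min at room temperature. Stopped with ADP-Glo reagent for 40 min, then detection reagent for 40 min to convert ADP to ATP, read by luminescence. Mean of two independent experiments.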

[6] = system: HepG2; assay: Antiproliferative activity against human HepG2 cells assessed as cell growth inhibition after 72 hrs by MTT assay; assay type: functional, cell-based; settings: HepG2, 72 h; outline: as §1
[7] = system: MDA-MB-231; assay: Antiproliferative activity against human MDA-MB-231 cells assessed as cell growth inhibition after 72 hrs by MTT assay; assay type: functional, cell-based; settings: MDA-MB-231, 72 h; outline: as §1

Structure (SMILES) | inhibition [1] | pIC50 [2] | viability at 72 h, 100 µM [3] | inhibition [4] | pIC50 [5] | pIC50 [6] | pIC50 [7]
CC(C)(C)n1cc2c(n1)C(=O)CC1(CCN(C(=O)c3cc(-c4ccc(N)cc4)nc4ccccc34)CC1)O2 | 101% | 6.01 | 84.8% | 94.1% | 8.89 | 6.20 | 5.30
Cc1ccc(-c2cc(C(=O)N3CCC4(CC3)CC(=O)c3nn(C(C)(C)C)cc3O4)c3ccccc3n2)cc1 | 101% | 5.28 | 49.6% | 93.8% | 8.65 | 5.84 | < 5.00
CC(C)(C)n1cc2c(n1)C(=O)CC1(CCN(C(=O)c3cc(Cl)nc4ccccc34)CC1)O2 | 96.7% | 5.14 | 99.3% | 59.1% | < 7.70 | 5.33 | 5.04
COc1ccc(-c2cc(C(=O)N3CCC4(CC3)CC(=O)c3nn(C(C)(C)C)cc3O4)c3ccccc3n2)cc1 | 101% | 5.43 | 102% | 94.8% | 8.50 | 5.56 | < 5.00
COc1cccc2c1C(=O)c1c(O)c3c(c(O)c1C2=O)C[C@@](O)(C(=O)CO)C[C@@H]3O[C@H]1C[C@H](N)[C@H](O)[C@H](C)O1 [DOXORUBICIN] | – | 6.23 | 14.4% | – | – | 6.16 | –
Cc1ccccc1-c1cc(C(=O)N2CCC3(CC2)CC(=O)c2nn(C(C)(C)C)cc2O3)c2ccccc2n1 | 95.5% | 5.73 | 38.6% | 41.8% | < 7.00 | < 5.00 | < 5.00
CC(C)(C)n1cc2c(n1)C(=O)CC1(CCN(C(=O)c3cc(-c4ccccc4Cl)nc4ccccc34)CC1)O2 | 94.4% | 5.66 | 103% | 43.6% | < 7.00 | < 5.00 | < 5.00
CC(C)(C)n1cc2c(n1)C(=O)CC1(CCN(C(=O)c3cc(-c4ccccc4)nc4ccccc34)CC1)O2 | 101% | 5.71 | 97.3% | 90.5% | 8.22 | 5.68 | < 5.00
COc1cc(C(=O)N2CCC3(CC2)CC(=O)c2nn(C(C)(C)C)cc2O3)c2ccccc2n1 | 93.8% | < 5.00 | 98.6% | 36.7% | < 7.00 | < 5.00 | < 5.00
CCOc1cc(C(=O)N2CCC3(CC2)CC(=O)c2nn(C(C)(C)C)cc2O3)c2ccccc2n1 | 93.9% | < 5.00 | 96.1% | 38.4% | < 7.00 | < 5.00 | < 5.00
CC(C)(C)n1cc2c(n1)C(=O)CC1(CCN(C(=O)c3cc(-c4ccc(Cl)cc4)nc4ccccc34)CC1)O2 | 104% | 5.63 | 87.3% | 93.2% | 8.22 | 6.20 | < 5.00
COc1ccc(-c2cc(C(=O)N3CCC4(CC3)CC(=O)c3nn(C(C)(C)C)cc3O4)c3ccccc3n2)cc1OC | 102% | 5.69 | 93.7% | 95.6% | 8.45 | 5.81 | 5.15
CC(C)(C)n1cc2c(n1)C(=O)CC1(CCN(C(=O)c3ccc4[nH]ncc4c3)CC1)O2 | 101% | 5.45 | 101% | 82.5% | – | 5.73 | 5.23
COc1ccccc1[C@H](Cn1c(=O)n(C(C)(C)C(=O)O)c(=O)c2c(C)c(-c3ncco3)sc21)OC1CCOCC1 [FIRSOCOSTAT] | – | – | – | – | 8.36 | – | –
CC(C)Oc1cc(C(=O)N2CCC3(CC2)CC(=O)c2nn(C(C)(C)C)cc2O3)c2ccccc2n1 | 99.4% | < 5.00 | 102% | 68% | < 7.70 | 5.50 | < 5.00
CC(C)(C)n1cc2c(n1)C(=O)CC1(CCN(C(=O)c3cc(-c4ccc(Br)cc4)nc4ccccc34)CC1)O2 | 102% | 5.03 | 84.1% | 93.2% | 8.25 | 6.09 | < 5.00
CN(C)c1ccc(-c2cc(C(=O)N3CCC4(CC3)CC(=O)c3nn(C(C)(C)C)cc3O4)c3ccccc3n2)cc1 | 99.6% | 5.94 | 91.3% | 96.4% | 8.57 | 5.76 | < 5.00
Cc1cc(C(=O)N2CCC3(CC2)CC(=O)c2nn(C(C)(C)C)cc2O3)c2ccccc2n1 | 93.6% | < 5.00 | 101% | 55% | < 7.70 | 5.02 | 5.31
CC(C)(C)n1cc2c(n1)C(=O)CC1(CCN(C(=O)c3cc(N4CCNCC4)nc4ccccc34)CC1)O2 | 97.6% | < 5.00 | 102% | 59.6% | < 7.70 | 5.07 | 5.38
CC(C)(C)n1cc2c(n1)C(=O)CC1(CCN(C(=O)c3cc(N4CCOCC4)nc4ccccc34)CC1)O2 | 97.7% | < 5.00 | 34.4% | 56.9% | < 7.70 | 5.34 | 5.50
CC(C)(C)n1cc2c(n1)C(=O)CC1(CCN(C(=O)c3cc(-c4ccccn4)nc4ccccc34)CC1)O2 | 103% | 5.11 | 104% | 84% | 7.86 | 5.82 | 5.09
CN1CCN(c2cc(C(=O)N3CCC4(CC3)CC(=O)c3nn(C(C)(C)C)cc3O4)c3ccccc3n2)CC1 | 97.4% | < 5.00 | 93.5% | 52.8% | < 7.70 | 5.02 | 5.09
CC(C)(C)n1cc2c(n1)C(=O)CC1(CCN(C(=O)c3cc(-c4ccc(F)cc4)nc4ccccc34)CC1)O2 | 100% | 5.24 | 98.7% | 87.3% | 8.03 | 5.53 | < 5.00
